UBC13 polyUb – blocks human UBC13 polyubiquitin chain formation; TR-FRET; 0.47% of 330,000 active; P61088; inhibition, % at 20 µM; in the data active means inhibition above about 45%, passing the limit was not always enough
XBP1 UPR activ – adaptive UPR (XBP1) activation; CHO-XBP1 luciferase reporter, IRE1-XBP1 UPR activation, luminescence; percent of tunicamycin response, DMSO as zero; activation, % at 20 µM; 0.33% of 330,000 active; AID 463104;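 active means versus positive control, 20 µM dose yields 30% or more activation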;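 further: 100% = tunicamycin at 10 µg/mL and 0% = DMSO only wells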
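Assay system: IRE1-XBP1 luciferase reporter CHO line. Input: 1000 cells/well. Buffer or medium: F12 with 10% serum. Doses: 20 µM, 1% DMSO. Times: overnight seeding at 37 °C, 6 h compound treatment at 37 °C. Technique: Steady-Glo luciferase glow luminescence, 10 min after reagent addition.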
Mdm2-MdmX inh – disrupts the human Mdm2-MdmX interaction | SaOS-2 split-luciferase Mdm2/MdmX complementation, luminescence | inhibition, % at 8 µM | 3% of 330,000 active | AID 485346;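 active means inhibition of at least 50% at 8 µM in the primary screen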
Target sequence (O15151 whole entry, looked up): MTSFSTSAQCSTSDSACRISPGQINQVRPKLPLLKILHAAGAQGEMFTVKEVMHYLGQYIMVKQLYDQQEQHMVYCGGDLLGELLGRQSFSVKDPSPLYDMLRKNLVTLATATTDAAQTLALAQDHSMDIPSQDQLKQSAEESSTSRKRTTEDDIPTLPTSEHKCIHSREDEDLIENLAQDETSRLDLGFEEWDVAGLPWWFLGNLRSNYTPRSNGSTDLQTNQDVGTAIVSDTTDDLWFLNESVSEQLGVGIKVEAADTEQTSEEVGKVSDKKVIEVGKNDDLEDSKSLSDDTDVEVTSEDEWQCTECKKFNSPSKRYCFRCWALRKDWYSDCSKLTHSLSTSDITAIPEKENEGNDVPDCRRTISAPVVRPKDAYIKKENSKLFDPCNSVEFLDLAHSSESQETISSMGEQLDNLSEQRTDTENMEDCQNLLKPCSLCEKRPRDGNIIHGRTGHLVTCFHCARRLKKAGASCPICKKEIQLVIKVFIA
Target sequence (Q00987 whole entry, looked up): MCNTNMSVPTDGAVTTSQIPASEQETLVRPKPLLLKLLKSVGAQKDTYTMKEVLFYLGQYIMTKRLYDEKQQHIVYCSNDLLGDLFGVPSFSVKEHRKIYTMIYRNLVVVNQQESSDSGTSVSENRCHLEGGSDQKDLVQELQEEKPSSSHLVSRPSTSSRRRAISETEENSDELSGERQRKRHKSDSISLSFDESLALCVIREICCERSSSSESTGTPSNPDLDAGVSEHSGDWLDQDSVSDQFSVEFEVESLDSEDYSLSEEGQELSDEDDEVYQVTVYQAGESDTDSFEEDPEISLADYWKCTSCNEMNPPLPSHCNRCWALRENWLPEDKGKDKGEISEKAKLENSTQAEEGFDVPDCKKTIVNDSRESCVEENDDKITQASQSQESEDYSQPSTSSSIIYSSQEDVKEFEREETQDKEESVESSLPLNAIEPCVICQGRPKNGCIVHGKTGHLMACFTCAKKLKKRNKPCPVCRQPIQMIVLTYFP
UPR CHOP act – apoptotic UPR (CHOP) activation | CHO-CHOP luciferase reporter, luminescence; percent of tunicamycin response over DMSO baseline | activation, % at 10 µM | 0.34% of 330,000 active | AID 449763;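 active means at 10 µM dose, activation of 40% or more, normalized to positive control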;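 further: 100% = tunicamycin at 10 µg/mL and 0% = DMSO alone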
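Test system: CHO CHOP reporter cells. Input: 500 CHO-CHOP cells per well. Medium: F12 with 10% FBS. Technique: luciferase luminescence. Measure: percent activation relative to tunicamycin control. Dosing: 10 µM compound, 0.5% DMSO. Timing: 16-18 h cell attachment, then 6 h compound exposure, 37 °C.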
Apaf1 inhib – human Apaf-1 inhibition. inhibition, % at 20 µM. 0.71% of 330,000 active. reconstituted apoptosome caspase-3 activity, DEVD-Rh110 fluorescence; active means inhibition of at least 40% at 20 µM;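 further: plate controls were DMSO wells for no effect and DEVD-CHO caspase inhibitor wells for full effect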
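detection = Rh110 fluorescence intensity | test system = biochemical Apaf-1 apoptosome reconstitution | also added = cytochrome c and DEVD-Rh110 substrate | schedule = 30 min plus 50 min, RT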
Apaf-1 inh conf – confirmation of Apaf-1 inhibitors; inhibition, % at 20 µM; 25% of 1,800 active; reconstituted apoptosome, caspase-3 DEVD-Rh110 fluorescence; AID 504614; shares compounds with Apaf1 inhib;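 active means mean inhibition of at least 40% at 20 µM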;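 further: plate controls were DMSO wells for no effect and DEVD-CHO caspase inhibitor control wells for full effect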
Rh110 interf inh – counter-screen for Apaf-1 inhibitors: fluorescence interference | shares compounds with Apaf1 inhib | Rh110 fluorescence interference, quenched caspase reaction | activation (fluorescence interference), % at 20 µM | 1,800 tested, under 10 active;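 active means signal rise of 40% or more at 20 µM, treated as a fluorescence artifact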
Fluor interf inh – counter-screen for Apaf-1 inhibitors: fluorescence interference, dose response. shares compounds with Apaf1 inhib. IC50, µM. 460 tested, under 10 active. fluorescence interference counterscreen, Apaf-1 assay format; call rule not given here
* marks the source's active call; other numbers are inactive results; ? = inconclusive; nt = not tested or not shown. An excerpt weighted towards active compounds, which were near 4.1% of everything screened.

SMILES	UBC13 polyUb	XBP1 UPR activ	Mdm2-MdmX inh	UPR CHOP act	Apaf1 inhib	Apaf-1 inh conf	Rh110 interf inh	others
Cc1ccc(CC(=O)NC2CCSC2=O)cc1 (stereo unspecified)	1.6	0.7	14.5	1.5	-2.1	nt	nt
CCN(c1ccccc1)c1cc2ccccc2c(=O)[nH]1	-25.9	0.3	8.0	-0.9	95.8*	59.1*	4.9	Fluor interf inh=>100
Cc1ccc(C2=N/C(=C\N3CCCCC3)C(=O)O2)cc1	-3.4	2.4	-100.3	4.3	3.8	nt	nt
O=C(Cc1ccccc1)NC1(O)C(=O)c2ccccc2C1=O	-21.1	0.9	20.3	-0.7	85.4*	69.0*	6.7	Fluor interf inh=>100
CCN(CC)CCN(C(=O)c1ccc2c(c1)CCCC2)c1nc2ccc(OC)cc2s1	3.7	-5.5	-13.2	-0.9	61.2*	19.3	7.2
CN1CCc2cc3c(c4c2[C@H]1[C@H](O)c1ccccc1-4)OCO3	-84.7	-1.3	23.2	-2.1	48.2*	33.7	3.3
O=C1C(Cc2ccccc2)Nc2ncnc(N3CCN(c4ccccc4)CC3)c2N1Cc1ccc(Cl)cc1 (stereo unspecified)	-14.3	4.6	41.6	-0.1	14.3	nt	nt
CC12COC3(P(=O)(c4ccccc4)c4ccccc4)CC1CCC23CP(=O)(c1ccccc1)c1ccccc1 (stereo unspecified)	-9.3	6.0	-42.3	-0.8	41.3*	14.3	7.5
Cc1ccc(S(=O)(=O)NNC(=O)c2ccc3ccccc3n2)cc1	-4.2	-1.8	31.1	-2.0	7.9	nt	nt
Fc1ccc(-n2ncc3c(SCc4cccnc4)ncnc32)cc1	?	2.9	-124.5	2.8	-2.4	nt	nt
CC(C)C[C@H](NC(=O)C1CCN(S(=O)(=O)c2ccccc2)CC1)C(=O)NCc1ccccn1	-1.0	-4.2	13.4	0.7	0.8	nt	nt
CC(C)n1ncc2c(C(=O)Nc3cccc(C#N)c3)cc(C3CC3)nc21	13.5	1.6	37.7	0.6	9.6	nt	nt
O=C(NCCc1ccccc1)c1ccccc1SCC(=O)N1CCCC1	31.1	0.6	-16.8	1.6	60.3*	36.0	2.1
CCOc1ccc(S(=O)(=O)NC2=NCCCCC2)cc1	16.4	-2.5	-29.3	1.1	-12.1	nt	nt
COC(=O)c1c(N)n(-c2ccc(NC(C)=O)cc2)c2nc3ccccc3nc12	-31.3	-3.8	1.1	-1.7	48.8*	23.8	3.6
COc1cc(NC(=O)c2c(OC)cccc2OC)ccc1NC(=O)c1cc2ccccc2o1	1.6	1.3	-18.0	9.5	2.9	nt	nt
Cc1ccc(NC(=O)CSc2ccc3nnc(CCNC(=O)c4ccccc4)n3n2)c(C)c1	5.3	2.2	-24.1	-0.1	1.4	nt	nt
Cc1cc(/N=C/C=C2\N(C)c3ccccc3C2(C)C)n(CCC#N)n1	-0.3	-2.1	49.9	-0.4	2.0	nt	nt
O=C(CNc1ccc(Br)cc1)NC(=O)NC1CCCCC1	-1.1	-0.6	1.8	1.3	24.1	nt	nt
C[C@]12C(=O)N(c3ccccc3)C(=O)N1[C@@H]1c3ccccc3OC[C@@H]1[C@H]2c1ccccc1	-4.1	-1.0	8.2	0.0	6.6	nt	nt
O=C(O)c1cccc(Nc2nc3ccccc3nc2NS(=O)(=O)c2ccc(F)cc2)c1	1.0	-0.4	22.5	0.3	0.7	nt	nt
Cc1cc(C)c(C(N)=O)c(Nc2cccc3ccccc23)n1	-93.7	5.7	39.5	2.7	96.2*	12.0	3.3
O=C1NC(c2ccc(-c3ccccc3[N+](=O)[O-])o2)C(C(=O)c2ccc(F)cc2)C(O)(C(F)(F)F)N1 (stereo unspecified)	-23.4	-1.6	30.6	0.4	51.1*	12.6	9.0
Cc1cccc(COc2ccc(S(=O)(=O)N3CCOCC3)cc2[N+](=O)[O-])c1	-1.9	-1.9	14.2	2.6	9.7	nt	nt
Cc1cc(NC(=O)CCSc2nc(-c3ccco3)cc(C(F)(F)F)n2)no1	-5.2	1.5	-3.6	-0.7	-1.0	nt	nt
SMILES	UBC13 polyUb	XBP1 UPR activ	Mdm2-MdmX inh	UPR CHOP act	Apaf1 inhib	Apaf-1 inh conf	Rh110 interf inh	others
COc1ccc(NC(=O)CN(C)C(=O)c2cn(-c3ccccc3)nc2-c2cccnc2)cc1	25.1	-4.0	13.9	-1.3	35.8	nt	nt
CN1CCN(c2ccc(-c3cccc(NC(=O)COc4ccccc4)c3)nn2)CC1	-0.4	0.2	-21.9	3.8	46.6*	14.1	5.4
CCN1CCN(C2=C(NS(=O)(=O)c3ccc(NC(C)=O)cc3)C(=O)c3ccccc3C2=O)CC1	-76.7	1.3	46.6	10.4	73.7*	31.8	1.9
COc1ccc(/C=N/Nc2cc(N(C)C)nc(N(C)C)n2)cc1	-15.9	-0.6	4.5	2.6	96.6*	95.3*	3.7	Fluor interf inh=>100
COCCNC(=O)c1c(N)n(CCCn2ccnc2)c2nc3ccccc3nc12	-14.0	1.3	-0.1	-0.8	93.9*	26.6	10.9
Cc1cc2cc(C(c3nnnn3Cc3ccco3)N3CCc4ccccc4C3)c(=O)[nH]c2cc1C (stereo unspecified)	-6.6	0.5	22.2	-1.9	40.9*	23.6	10.4
Cc1ccc([C@H]2C(C(=O)O)=CC[C@@H](c3ccc4c(c3)OCO4)N2S(=O)(=O)c2ccc(C)cc2)cc1	-12.3	-1.9	13.0	-0.7	3.6	nt	nt
Cc1ccc2[nH]c(=O)c(C(c3nnnn3CC3CCCO3)N3CCc4ccccc4C3)cc2c1 (stereo unspecified)	0.1	2.4	20.4	-1.0	66.0*	17.3	9.4
COc1cc(NC(C)CCCN)c2ncccc2c1 (stereo unspecified)	-18.6	0.2	33.9	1.1	92.5*	32.9	-1.8
CCN(CC(=O)Nc1c(F)cccc1F)C(=O)CNC(=O)c1ccc2c(c1)OCO2	18.3	-1.5	11.5	-0.3	53.2*	30.7	1.8
O=[N+]([O-])c1ccccc1-c1ccc(C(=S)N2CCCC2)o1	-46.2	5.0	-46.0	4.8	47.3*	40.0	2.1	Fluor interf inh=>100
O=c1c2ccccc2cnn1Cc1ccc(Cl)c(Cl)c1	9.7	-2.0	15.6	2.9	4.9	nt	nt
CC(C)(C)OC(=O)N1CCN(c2ccc(CNC(=O)c3ccc(Cl)cc3)cc2)CC1	11.1	0.1	8.9	-1.3	21.3	nt	nt
Cc1ccc2cc(C(c3nnnn3Cc3ccccc3)N3CCc4ccccc43)c(=O)[nH]c2c1 (stereo unspecified)	5.5	-2.6	11.1	-2.1	43.3*	18.3	4.3
CCOc1ccc(N(C)c2ccc(/C=C3/SC(=S)NC3=O)cc2)cc1	-175.9	-5.5	24.0	0.5	17.8	nt	nt

Compound activity (PubChem)
